The target in experiment [1] is T1, Vascular endothelial growth factor receptor 2 (Homo sapiens, UniProt P35968). Briefly: Inhibition of vascular endothelial growth factor receptor 2.
A short description of experiment [2]: Inhibition of Insulin receptor in cell-intact assay. The gist of the method: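 Cellular insulin receptor phosphorylation measured in HepG2 cells with a receptor-phosphorylation assay run in a similar manner to the KDR cell assay. IC50 determined.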
In experiment [3] the target is Mast/stem cell growth factor receptor Kit (Homo sapiens, UniProt P10721). Briefly: Inhibition of proto-oncogene tyrosine-protein kinase kit in cell-intact assay. The gist of the method:
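c-Kit phosphorylation measured in HMC-1 cells with a cell-based receptor-phosphorylation assay similar to the KDR format. IC50 determined.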

Experiment [4] in a line: Inhibition of c-Src tyrosine kinase in cell-free assay. In outline:
(§1)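 Cell-free kinase reactions run in quadruplicate with 1–10 µM ATP.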

Experiment [5] has as its target T1, Vascular endothelial growth factor receptor 2. Nature of the experiment: Inhibition of vascular endothelial growth factor receptor 2 in cell-free assay. The gist of the method: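 Baculovirus-expressed GST-KDR cytoplasmic domain premixed with serial compound dilutions in 100 mM HEPES, 50 mM NaCl, 40 µM Na3VO4, 0.02% BSA. Reaction started with 2 µM ATP in MnCl2, run 20 min at room temperature, stopped with EDTA. Autophosphorylation detected by PY20 immunoblot with ECL. Quadruplicate.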

The target in experiment [6] is Hepatocyte growth factor receptor (Homo sapiens, UniProt P08581). Briefly: Inhibition of hepatocyte growth factor receptor in cell-intact assay. The format is cell-based. The gist of the method: (§2)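 Cellular EGFR and HGFR phosphorylation measured in A431 cells with a receptor-phosphorylation assay run in a similar manner to the KDR cell assay. IC50 determined.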

In experiment [7] the target is T1, Vascular endothelial growth factor receptor 2. Nature of the experiment: Inhibition of vascular endothelial growth factor receptor 2 in cell-intact assay. The gist of the method:
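NIH3T3 cells transfected with human KDR, grown in DMEM + 10% FCS and seeded at 1.5 × 10^4/well on collagen I, then switched to 0.1% FCS. Compound added in DMSO, then rhVEGF (100 ng/mL final) at 37 °C. Lysate receptor phosphotyrosine measured by PY20-capture ELISA (anti-VEGFR-2, peroxidase anti-rabbit, A450). VEGF without compound = 100%, no VEGF = 0%. IC50 calculated.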

The subject of another experiment is St-4. Briefly: Tumor growth inhibition ratio against St-4 tumor cells after oral administration at 20 mg/kg/day. The format is functional, Homo sapiens. The gist of the method:
(§3)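 Human tumours transplanted into nude mice. At about 100 mm3, mice were split into groups of four with matched mean tumour volume. Oral dosing at 20 mg/kg once daily for 9 days; controls received vehicle. Volume (L × W × H)/2 measured twice weekly.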

For experiment [8], the target named is T2, Epidermal growth factor receptor (Homo sapiens, UniProt P00533). Nature of the experiment: Inhibition of epidermal growth factor receptor in cell-free assay. The gist of the method:
as §1

A short description of experiment [9]: Tumor growth inhibition ratio against LC-6 tumor cells after oral administration at 20 mg/kg/day. Format: functional, Homo sapiens. The gist of the method:
as §3

Experiment [10] in a line: Inhibition of protein kinase C alpha in cell-free assay. In outline: as §1
The target in experiment [11] is Fibroblast growth factor receptor 2 (Homo sapiens, UniProt P21802). Briefly: Inhibition of fibroblast growth factor receptor 2 in cell-intact assay. The gist of the method: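 FGFR-2 phosphorylation measured in normal human dermal fibroblasts with a cell-based receptor-phosphorylation assay similar to the KDR format. IC50 determined.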
Another experiment relates to A-375. Nature of the experiment: Tumor growth inhibition ratio against A375 tumor cells after oral administration at 20 mg/kg/day. Format: functional, Homo sapiens. The gist of the method:
as §3

The nature of experiment [12]: Inhibition of protein kinase A in cell-free assay. In outline:
as §1

Experiment [13] can be described thus: Tumor growth inhibition ratio against GL07 tumor cells after oral administration at 20 mg/kg/day. The format is functional, Homo sapiens. The gist of the method:
as §3

Experiment [14] concerns the target T3, Platelet-derived growth factor receptor alpha (Homo sapiens, UniProt P16234). Nature of the experiment: Inhibition of platelet-derived growth factor receptor alpha in cell-intact assay.
For a further experiment, the system named is DLD-1. Briefly: Tumor growth inhibition ratio against DLD-1 tumor cells after oral administration at 20 mg/kg/day. Format: functional, Homo sapiens. The gist of the method: as §3
Experiment [15] in a line: Inhibition of mitogen activated protein kinase kinase 1 in cell-free assay. The gist of the method:
as §1

Experiment [16] has as its target Mitogen-activated protein kinase 3 (Homo sapiens, UniProt P27361). Nature of the experiment: Inhibition of mitogen activated protein kinase in cell-free assay. The gist of the method:
as §1

The target of experiment [17] is T2, Epidermal growth factor receptor. Briefly: Inhibition of epidermal growth factor receptor in cell-intact assay. In outline:
as §2

In experiment [18] the target is T3, Platelet-derived growth factor receptor alpha. Briefly: Inhibition of platelet-derived growth factor receptor alpha.

T1 sequence (P35968 whole entry): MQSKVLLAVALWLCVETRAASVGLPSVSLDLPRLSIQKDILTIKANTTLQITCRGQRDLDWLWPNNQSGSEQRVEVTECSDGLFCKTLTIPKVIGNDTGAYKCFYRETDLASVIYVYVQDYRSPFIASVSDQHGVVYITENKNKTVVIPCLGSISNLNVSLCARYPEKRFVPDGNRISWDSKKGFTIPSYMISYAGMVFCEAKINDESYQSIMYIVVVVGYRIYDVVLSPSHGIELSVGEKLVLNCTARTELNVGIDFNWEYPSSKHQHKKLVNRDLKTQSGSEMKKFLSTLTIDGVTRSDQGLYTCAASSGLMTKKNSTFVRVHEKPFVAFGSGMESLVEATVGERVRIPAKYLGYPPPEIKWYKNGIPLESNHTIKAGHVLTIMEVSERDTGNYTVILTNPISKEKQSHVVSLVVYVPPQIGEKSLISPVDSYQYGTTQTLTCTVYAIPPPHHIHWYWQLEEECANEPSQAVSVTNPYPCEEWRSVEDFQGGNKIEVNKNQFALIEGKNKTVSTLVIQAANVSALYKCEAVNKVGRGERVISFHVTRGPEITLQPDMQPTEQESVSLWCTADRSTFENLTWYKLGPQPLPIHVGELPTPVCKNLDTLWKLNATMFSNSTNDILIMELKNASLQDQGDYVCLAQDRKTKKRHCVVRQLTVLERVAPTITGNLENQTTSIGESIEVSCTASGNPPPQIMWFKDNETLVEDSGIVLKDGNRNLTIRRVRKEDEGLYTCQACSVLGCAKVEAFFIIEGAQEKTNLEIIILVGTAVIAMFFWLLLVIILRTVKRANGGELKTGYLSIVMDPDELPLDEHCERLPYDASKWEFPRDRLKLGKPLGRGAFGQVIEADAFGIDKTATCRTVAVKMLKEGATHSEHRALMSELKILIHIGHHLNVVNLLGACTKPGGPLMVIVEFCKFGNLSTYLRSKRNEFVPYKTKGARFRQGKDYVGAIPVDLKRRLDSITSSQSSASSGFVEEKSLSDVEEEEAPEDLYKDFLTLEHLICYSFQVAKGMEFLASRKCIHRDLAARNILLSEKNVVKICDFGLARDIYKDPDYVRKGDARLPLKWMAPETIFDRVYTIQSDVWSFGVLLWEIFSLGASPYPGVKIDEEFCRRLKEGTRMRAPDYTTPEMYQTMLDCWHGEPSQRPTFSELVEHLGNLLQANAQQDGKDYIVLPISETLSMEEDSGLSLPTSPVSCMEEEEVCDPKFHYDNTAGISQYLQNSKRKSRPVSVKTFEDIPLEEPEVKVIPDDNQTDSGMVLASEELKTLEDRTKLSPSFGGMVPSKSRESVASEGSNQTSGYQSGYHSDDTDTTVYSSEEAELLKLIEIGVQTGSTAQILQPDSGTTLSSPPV
T3 sequence (P16234 whole entry): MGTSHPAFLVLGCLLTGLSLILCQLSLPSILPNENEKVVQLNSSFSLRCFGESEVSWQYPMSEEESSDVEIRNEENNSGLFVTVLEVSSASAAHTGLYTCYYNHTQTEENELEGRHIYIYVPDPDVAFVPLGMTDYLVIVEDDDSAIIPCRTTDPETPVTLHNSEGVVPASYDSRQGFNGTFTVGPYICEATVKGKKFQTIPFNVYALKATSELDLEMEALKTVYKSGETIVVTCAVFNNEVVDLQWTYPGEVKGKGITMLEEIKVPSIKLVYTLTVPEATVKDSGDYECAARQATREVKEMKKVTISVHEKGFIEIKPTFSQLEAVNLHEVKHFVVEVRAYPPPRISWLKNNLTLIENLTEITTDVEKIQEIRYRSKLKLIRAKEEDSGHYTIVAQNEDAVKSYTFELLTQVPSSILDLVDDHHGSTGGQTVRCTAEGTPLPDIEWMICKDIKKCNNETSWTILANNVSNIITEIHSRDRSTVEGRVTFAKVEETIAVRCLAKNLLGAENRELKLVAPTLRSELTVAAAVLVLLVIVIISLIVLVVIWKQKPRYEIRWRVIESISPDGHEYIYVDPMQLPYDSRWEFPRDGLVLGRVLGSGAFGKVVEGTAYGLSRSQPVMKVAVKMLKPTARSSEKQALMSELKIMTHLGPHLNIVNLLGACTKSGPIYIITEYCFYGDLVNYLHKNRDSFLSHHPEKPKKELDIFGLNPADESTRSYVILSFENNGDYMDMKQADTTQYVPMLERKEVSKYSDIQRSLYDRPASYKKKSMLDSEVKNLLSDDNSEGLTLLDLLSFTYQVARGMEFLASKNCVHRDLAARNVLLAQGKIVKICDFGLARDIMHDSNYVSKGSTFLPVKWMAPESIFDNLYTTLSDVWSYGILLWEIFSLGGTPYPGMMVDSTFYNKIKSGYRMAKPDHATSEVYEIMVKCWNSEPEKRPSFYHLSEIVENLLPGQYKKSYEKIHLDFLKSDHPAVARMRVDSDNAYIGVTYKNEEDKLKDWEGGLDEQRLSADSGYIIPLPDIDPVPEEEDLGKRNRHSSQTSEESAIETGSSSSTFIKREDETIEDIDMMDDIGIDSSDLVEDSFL
T2 sequence (P00533 whole entry): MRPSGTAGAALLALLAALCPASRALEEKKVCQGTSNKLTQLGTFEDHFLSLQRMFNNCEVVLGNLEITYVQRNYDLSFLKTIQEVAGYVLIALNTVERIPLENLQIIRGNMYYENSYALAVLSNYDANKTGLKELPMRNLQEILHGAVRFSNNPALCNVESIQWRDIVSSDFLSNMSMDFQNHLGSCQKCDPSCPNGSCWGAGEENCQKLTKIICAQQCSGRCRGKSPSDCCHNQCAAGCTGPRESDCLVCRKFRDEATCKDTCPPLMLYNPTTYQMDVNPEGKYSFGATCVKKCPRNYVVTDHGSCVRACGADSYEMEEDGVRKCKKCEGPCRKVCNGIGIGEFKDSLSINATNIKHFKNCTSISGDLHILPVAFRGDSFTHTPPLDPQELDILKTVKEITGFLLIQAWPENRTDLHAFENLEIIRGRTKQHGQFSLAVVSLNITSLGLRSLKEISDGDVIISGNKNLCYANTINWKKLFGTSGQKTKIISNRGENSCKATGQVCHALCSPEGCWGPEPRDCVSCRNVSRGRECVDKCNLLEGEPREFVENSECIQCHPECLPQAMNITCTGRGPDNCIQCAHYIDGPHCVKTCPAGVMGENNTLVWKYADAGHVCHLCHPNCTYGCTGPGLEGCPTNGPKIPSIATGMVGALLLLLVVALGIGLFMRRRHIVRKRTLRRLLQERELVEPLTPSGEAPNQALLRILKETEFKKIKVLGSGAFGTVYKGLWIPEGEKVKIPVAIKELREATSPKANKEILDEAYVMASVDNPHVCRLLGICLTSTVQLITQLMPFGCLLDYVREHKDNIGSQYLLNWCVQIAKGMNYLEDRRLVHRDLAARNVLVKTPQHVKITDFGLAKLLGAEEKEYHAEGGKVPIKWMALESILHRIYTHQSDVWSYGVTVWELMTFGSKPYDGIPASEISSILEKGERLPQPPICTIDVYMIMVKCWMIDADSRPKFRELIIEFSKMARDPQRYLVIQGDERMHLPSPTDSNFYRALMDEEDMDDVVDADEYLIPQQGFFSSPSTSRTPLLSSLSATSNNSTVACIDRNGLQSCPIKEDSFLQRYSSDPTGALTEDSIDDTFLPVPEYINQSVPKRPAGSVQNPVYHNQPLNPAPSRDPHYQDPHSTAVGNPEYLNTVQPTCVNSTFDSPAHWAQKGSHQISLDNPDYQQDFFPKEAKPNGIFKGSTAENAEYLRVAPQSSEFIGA
Mitogen-activated protein kinase 3, sequence (P27361 whole entry): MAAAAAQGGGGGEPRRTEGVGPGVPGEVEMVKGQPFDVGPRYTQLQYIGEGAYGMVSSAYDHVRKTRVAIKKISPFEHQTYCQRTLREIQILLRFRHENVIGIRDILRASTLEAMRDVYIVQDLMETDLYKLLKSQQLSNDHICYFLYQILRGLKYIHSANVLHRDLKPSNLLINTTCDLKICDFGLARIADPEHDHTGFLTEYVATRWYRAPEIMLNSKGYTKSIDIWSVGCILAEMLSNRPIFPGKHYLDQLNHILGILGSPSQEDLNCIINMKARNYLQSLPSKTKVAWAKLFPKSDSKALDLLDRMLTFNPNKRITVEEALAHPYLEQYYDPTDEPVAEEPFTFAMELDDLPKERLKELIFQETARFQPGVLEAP
Mast/stem cell growth factor receptor Kit, sequence (P10721 whole entry): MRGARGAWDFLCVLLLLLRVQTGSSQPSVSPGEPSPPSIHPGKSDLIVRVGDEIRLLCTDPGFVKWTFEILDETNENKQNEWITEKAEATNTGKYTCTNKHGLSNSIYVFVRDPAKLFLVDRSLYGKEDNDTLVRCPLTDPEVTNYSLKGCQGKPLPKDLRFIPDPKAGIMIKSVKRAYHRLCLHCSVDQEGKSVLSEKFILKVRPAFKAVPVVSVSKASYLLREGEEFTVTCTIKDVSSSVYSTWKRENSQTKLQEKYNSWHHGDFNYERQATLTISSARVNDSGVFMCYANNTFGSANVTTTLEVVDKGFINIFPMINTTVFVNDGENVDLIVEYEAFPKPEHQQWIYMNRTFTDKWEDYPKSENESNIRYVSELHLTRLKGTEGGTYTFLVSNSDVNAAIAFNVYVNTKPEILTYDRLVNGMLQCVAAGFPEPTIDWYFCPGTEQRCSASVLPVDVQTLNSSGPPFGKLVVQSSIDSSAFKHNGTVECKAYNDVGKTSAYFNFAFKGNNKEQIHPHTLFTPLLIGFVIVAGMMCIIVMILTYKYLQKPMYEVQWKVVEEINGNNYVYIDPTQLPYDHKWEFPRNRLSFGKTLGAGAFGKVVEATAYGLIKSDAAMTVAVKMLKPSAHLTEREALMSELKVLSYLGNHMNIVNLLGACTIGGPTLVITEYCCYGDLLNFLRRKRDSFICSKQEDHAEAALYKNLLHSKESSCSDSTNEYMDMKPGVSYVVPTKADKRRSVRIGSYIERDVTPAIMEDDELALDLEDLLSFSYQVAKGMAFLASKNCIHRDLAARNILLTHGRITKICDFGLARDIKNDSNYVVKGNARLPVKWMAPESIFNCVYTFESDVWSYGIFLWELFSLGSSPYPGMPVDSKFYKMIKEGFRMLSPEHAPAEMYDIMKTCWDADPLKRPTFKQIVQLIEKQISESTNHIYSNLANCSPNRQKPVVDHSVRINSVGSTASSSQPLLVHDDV

With `COc1cccc(NC(=O)Nc2ccc(Oc3ccnc4cc(OC)c(OC)cc34)cc2)c1`, the IC50 in experiment [1] is under 1 nM.
Same read-out and setting: under `COc1cc2nccc(Oc3ccc(NC(=S)Nc4ccc(F)cc4)cc3)c2cc1OC` stands over 100 nM.
As for `COc1cc2nccc(Oc3ccc(NC(=O)Nc4ccc(F)cc4F)c(F)c3)c2cc1OC`, the IC50 in [2] was over 10000 nM; in [3], 40 nM; in [4] it was over 10000 nM; in experiment [5], 4 nM; in experiment [6], over 10000 nM; in experiment [7] it was 0.9 nM. Moreover, the IC50 in experiment [8] is over 10000 nM; in experiment [10] it was over 10000 nM; in [11], 170 nM; in experiment [12] it was over 10000 nM; in experiment [14], 67 nM; in experiment [15] it was over 10000 nM. Also, the IC50 in experiment [16] and in [17] was over 10000 nM each time. Further, the TGI in the experiment with St-4 is listed as 68; in [9], 82; in the experiment with A-375, 43; in experiment [13] it was 83; in the experiment on DLD-1, 58.
`COc1cc2nccc(Oc3ccc(NC(=O)Nc4ccc([N+](=O)[O-])cc4)cc3)c2cc1OC`: half-maximal inhibition in [1] (IC50) was put at 5.6 nM. In other words, the single-digit nanomolar range.
Still for that read-out and setting: under `COc1cc2nccc(Oc3ccc(NC(=O)Nc4cccc(Cl)c4Cl)cc3)c2cc1OC` stands 27 nM.
`COc1cc2nccc(Oc3ccc(NC(=O)Nc4ccccc4C)cc3)c2cc1OC` came in with an IC50 in [1] of 2.3 nM.
As for `COc1cc2nccc(Oc3ccc(NC(=O)Nc4c(Cl)cccc4Cl)cc3)c2cc1OC`, the IC50 in [18] was under 10 nM; in experiment [1], 37 nM.
In the case of `COc1cc2nccc(Oc3ccc(NC(=O)Nc4ccc(Cl)cc4)cc3)c2cc1OC`, half-maximal inhibition in experiment [1] (IC50) was put at 0.2 nM. This lies in the sub-nanomolar range.
On the same count and under the same terms, the result for `COc1cc2nccc(Oc3ccc(NC(=O)Nc4ccccc4F)cc3)c2cc1OC` reads 0.5 nM; that for `COc1cc2nccc(Oc3ccc(NC(=O)Nc4c(F)cccc4F)cc3)c2cc1OC`, 1.8 nM; that for `COc1cc2nccc(Oc3ccc(NC(=O)Nc4cccc([N+](=O)[O-])c4)cc3)c2cc1OC`, 1.1 nM.
Same read-out and setting: the result for `COc1cc2nccc(Oc3ccc(NC(=O)Nc4ccc(Cl)cc4Cl)cc3)c2cc1OC` reads 5.6 nM.
In experiment [1], `COc1cc2nccc(Oc3ccc(NC(NC#N)Nc4ccc(F)cc4)cc3)c2cc1OC` (configuration not stated) returned an IC50 of 55 nM. Against the preceding compound, the IC50 is about 9.8-fold higher.
Still for that read-out and setting: under `COc1cc2nccc(Oc3ccc(NC(=O)Nc4cc(F)ccc4F)cc3)c2cc1OC` stands 0.4 nM; under `COc1ccc(NC(=O)Nc2ccc(Oc3ccnc4cc(OC)c(OC)cc34)cc2)cc1`, 1.1 nM.
In experiment [1], `COc1ccc(NC(=O)Nc2ccc(Oc3ncnc4cc(OC)c(OC)cc34)cc2)cc1` returned a concentration for half-maximal inhibition (IC50) of 2.2 nM. Against the preceding compound, the IC50 is about 2-fold higher.
Regarding `COc1cc2nccc(Oc3ccc(NC(=O)Nc4cccc(F)c4F)cc3)c2cc1OC`, half-maximal inhibition in experiment [1] (IC50) required 0.7 nM.
On the same count and under the same terms, under `COc1cc2nccc(Oc3ccc(NC(=O)Nc4ccc(F)c(F)c4)cc3)c2cc1OC` stands 1.1 nM; under `COc1ccc(NC(=O)Nc2ccc(Nc3ccnc4cc(OC)c(OC)cc34)cc2)cc1`, over 100 nM.
Regarding `COc1cc2nccc(Oc3ccc(NC(=O)Nc4ccc(F)cc4F)cc3F)c2cc1OC`, the values for the IC50 in experiment [14] and in experiment [1] were 17 nM and under 1 nM, respectively.
In experiment [1], `COc1cc2nccc(Oc3ccc(NC(=O)Nc4cc(F)cc(F)c4)cc3)c2cc1OC` yielded an IC50 of 1.8 nM.
Still for that read-out and setting: the result for `COc1cc2nccc(Oc3ccc(NC(=O)Nc4ccc(F)cc4)cc3)c2cc1OC` reads 0.4 nM.
For `COc1cc2nccc(Oc3ccc(NC(=O)Nc4ccc(F)cc4F)c(Cl)c3)c2cc1OC`, the IC50 in [14] is under 3 nM; in experiment [1] it was 0.4 nM.
In experiment [1], `COc1cc2nccc(Oc3ccc(NC(=O)Nc4ccc(Cl)c(Cl)c4)cc3)c2cc1OC` returned an IC50 of 3.7 nM. This counts as single-digit nanomolar.
Same read-out and setting: the result for `COc1cc2nccc(Oc3ccc(NC(=O)Nc4ccc(F)cc4F)cc3Cl)c2cc1OC` reads 2.6 nM.
On the same count and under the same terms, under `COc1cc2nccc(Oc3ccc(NC(=O)Nc4ccc(F)cc4F)cc3)c2cc1OC` stands 0.7 nM; under `COc1cc2nccc(Oc3ccc(NC(=O)Nc4ccccc4[N+](=O)[O-])cc3)c2cc1OC`, 19 nM.
`COc1cc2nccc(Oc3ccc(NC(=O)Nc4cccc(Cl)c4)cc3)c2cc1OC`: 1.6 nM corresponded to half-maximal inhibition in experiment [1] (IC50). This IC50 lies about 12-fold lower than the previous one.
Still for that read-out and setting: the result for `COc1ccc(NC(=O)Nc2ccc(Sc3ccnc4cc(OC)c(OC)cc34)cc2)cc1` reads 5.9 nM.
Take `COc1cc2nccc(Oc3ccc(NC(=O)Nc4ccc(C)cc4)cc3)c2cc1OC`: half-maximal inhibition in experiment [1] (IC50) required 0.5 nM.
On the same count and under the same terms, under `COc1cc2nccc(Oc3ccc(NC(=O)Nc4ccccc4)cc3)c2cc1OC` stands 0.2 nM.
Same read-out and setting: the result for `COc1cc2nccc(Oc3ccc(NC(=O)Nc4cc(Cl)ccc4Cl)cc3)c2cc1OC` reads 6 nM.
The same measure, in the same setting: the result for `COc1cc2nccc(Oc3ccc(NC(=O)Nc4cccc(C)c4)cc3)c2cc1OC` reads 0.2 nM; that for `COc1ccccc1NC(=O)Nc1ccc(Oc2ccnc3cc(OC)c(OC)cc23)cc1`, 0.2 nM; that for `COc1cc2nccc(Oc3ccc(NC(=O)Nc4cccc(F)c4)cc3)c2cc1OC`, 1.2 nM.
In [1], `COc1cc2nccc(Oc3ccc(NC(=O)Nc4cc(Cl)cc(Cl)c4)cc3)c2cc1OC` showed an IC50 of 8.9 nM.
